Experimental data: ChEMBL document CHEMBL4000155, “Synthesis and Antileukemic Activities of Piperlongumine and HDAC Inhibitor Hybrids against Acute Myeloid Leukemia Cells” (J Med Chem, 2016)
Calls of active or inactive are those of the source. The rule behind the calls is not given here.

How the values were obtained:
U-937 [1] = test: Induction of apoptosis in p53 null human U937 cells at 0.25 to 2 uM after 24 hrs by annexin V-FITC/PI staining based flow cytometry; type: functional, cell-based
Method in brief: (§1)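 Cells treated 24 h, single agents or SAHA+PL at 1:1 (each drug at the stated concentration). Annexin V-FITC/PI kit staining, then flow cytometry, reported as % Annexin V+ cells. Three independent experiments in triplicate, with data from one representative experiment. DMSO <0.1% vehicle control.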

Homo sapiens = organism: Homo sapiens; conditions: at 1 µM
U-937 [2] = test: Induction of DNA damage in p53 null human U937 cells at 2 uM after 20 hrs by SYBR gold staining based alkaline comet assay; type: functional, cell-based
Method in brief: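 U937 cells treated 20 h with SAHA and PL alone or combined (16 h for hybrids). Alkaline single-cell gel electrophoresis, SYBR Gold staining, microscopy. Median % DNA in tail from 4 replicate gels ± s.e.m.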

U-937 [3] = test: Induction of apoptosis in p53 null human U937 cells at 2 uM preincubated with NAC for 3 hrs followed by compound addition measured after 24 hrs by annexin V-FITC/PI staining based flow cytometry; type: functional, cell-based
Method in brief: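 U937 cells preincubated 3 h with 3 mM NAC or vehicle and washed with PBS to remove excess NAC. Then drug alone or with SAHA for 24 h. Apoptosis scored as % Annexin V+ by Annexin V-FITC/PI flow cytometry; vehicle DMSO < 0.1% v/v.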

U-937 [4] = test: Induction of apoptosis in p53 null human U937 cells at 2 uM after 24 hrs by annexin V-FITC/PI staining based flow cytometry; type: functional
Method in brief: (§2)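 Human U937 AML cells (p53 null) in RPMI 1640 with 10% FBS, 2 mM L-glutamine, penicillin/streptomycin, 37 °C, 5% CO2. Exposed 24 h to compound alone or with SAHA; vehicle DMSO < 0.1% v/v. Annexin V-FITC/PI staining and flow cytometry, reported as % Annexin V+ cells. Three independent experiments in triplicate; one representative shown. EC50 taken as concentration giving 50% Annexin V+ cells versus vehicle.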

MCF-10A = test: Cytotoxicity against human MCF10A cells assessed as decrease in cell viability at 0.5 to 5 uM after 24 hrs by MTT assay; type: cell-based
Method in brief: (§3)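 MCF-10A (DMEM/F12, 5% horse serum, hydrocortisone, cholera toxin, insulin, EGF) and U937 (RPMI 1640, 10% FBS) were exposed to 0.5–5 μM, alone or PL+SAHA 1:1, for 24 h. MTT 0.05 mg/mL, 3 h at 37 °C, DMSO solubilization, A570. Viability given as mean ± SD of four to six independent experiments. DMSO <0.1% vehicle control.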

U-937 [5] = test: Induction of cell death in p53 null human U937 cells at 1 to 4 uM after 24 hrs by annexin V-FITC/PI staining based flow cytometry; type: functional; method in brief: as §2
[6] = Antiproliferative activity against human CMS cells after 72 hrs by MTT assay; type: functional, cell-based
Method in brief: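 AML cell lines grown in RPMI 1640 with 10% FBS (20% for MOLM-13), 2 mM L-glutamine and penicillin/streptomycin at 37 °C, 5% CO2. Ara-C-resistant HL-60 and CMK sublines came from stepwise cytarabine selection and were kept in 600 nM or 300 nM cytarabine respectively. Cells were treated 72 h. MTT 0.05 mg/mL, 3 h at 37 °C, DMSO solubilization, absorbance at 570 nm. IC50 given ± SEM.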

U-937 [7] = test: Cytotoxicity against p53 null human U937 cells assessed as decrease in cell viability at 0.5 to 5 uM after 24 hrs by MTT assay; type: functional, cell-based; method in brief: as §3
U-937 [8] = test: Induction of apoptosis in p53 null human U937 cells at 1 uM after 24 hrs by annexin V-FITC/PI staining based flow cytometry; type: functional; method in brief: as §1
[9] = Chemical stability of the compound in pH 7.4 phosphate buffer at 50 uM incubated up to 4 hrs in presence of GSH by HPLC analysis; type: physicochemical; conditions: pH 7.4, 4 h
Method in brief: (§4)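 Compound at 50 μM incubated with or without 5 mM GSH in phosphate buffer pH 7.4 at 37 °C for up to 4 h. Mixtures analysed by HPLC with water/0.1% formic acid/10% methanol versus 0.1% formic acid in acetonitrile, 0.5 mL/min, 10–80% B gradient over 18 min.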

AML [10] = test: Induction of apoptosis in patient derived AML cells assessed as caspase 3 cleavage at 0.25 to 2 uM after 24 hrs by Western blot analysis; type: functional, cell-based; conditions: Homo sapiens
Method in brief: (§5)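 Primary AML patient cells, Ficoll-Hypaque purified and grown in RPMI 1640/20% FBS with ITS and 5637 supernatant. Exposed 24 h; whole-cell lysates prepared with protease/phosphatase inhibitors, run on SDS-PAGE, blotted to PVDF and probed for PARP and cleaved caspase-3.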

U-937 [11] = test: Induction of apoptosis in p53 null human U937 cells at 0.25 to 0.5 uM preincubated with NAC for 3 hrs followed by compound addition measured after 24 hrs by annexin V-FITC/PI staining based flow cytometry; type: functional, cell-based
Method in brief: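 U937 cells preincubated 3 h with 3 mM NAC or vehicle, washed with PBS, then drug-treated 24 h. Annexin V-FITC/PI staining by flow cytometry, reported as % Annexin V+.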

U-937 [12] = test: Induction of apoptosis in p53 null human U937 cells at 0.25 uM after 24 hrs by annexin V-FITC/PI staining based flow cytometry; type: functional; method in brief: as §1
U-937 [13] = test: Induction of apoptosis in p53 null human U937 cells at 0.5 uM after 24 hrs by annexin V-FITC/PI staining based flow cytometry; type: functional; method in brief: as §1
[14] = Chemical stability of the compound in pH 7.4 phosphate buffer at 50 uM incubated up to 4 hrs in absence of GSH by HPLC analysis; type: physicochemical; conditions: pH 7.4, 4 h; method in brief: as §4
U-937 [15] = test: Induction of apoptosis in p53 null human U937 cells assessed as PARP-1 cleavage at 0.25 to 0.5 uM after 24 hrs by Western blot analysis; type: functional, cell-based
Method in brief: (§6)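 U937 cells exposed for 24 h. Lysates with protease/phosphatase inhibitors were separated by SDS-PAGE, transferred to PVDF and probed for PARP and cleaved caspase-3, with β-actin as loading control.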

AML [16] = test: Induction of apoptosis in patient derived AML-91 cells after 24 hrs by annexin V-FITC/PI staining based flow cytometry; type: functional, cell-based; conditions: Homo sapiens
Method in brief: (§7)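 Primary AML samples purified by Ficoll-Hypaque density centrifugation and cultured in RPMI 1640 with 20% FBS, ITS and 20% 5637 bladder cancer cell supernatant as a GM-CSF source. Treated 24 h, then Annexin V-FITC/PI flow cytometry as % Annexin V+. Single experiment in triplicate.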

AML [17] = test: Induction of apoptosis in patient derived AML cells assessed as PARP-1 cleavage at 0.25 to 2 uM after 24 hrs by Western blot analysis; type: functional, cell-based; conditions: Homo sapiens; method in brief: as §5
AML [18] = test: Induction of apoptosis in patient derived AML-92 cells after 24 hrs by annexin V-FITC/PI staining based flow cytometry; type: functional, cell-based; conditions: Homo sapiens; method in brief: as §7
U-937 [19] = test: Induction of apoptosis in p53 null human U937 cells assessed as caspase 3 cleavage at 0.25 to 0.5 uM after 24 hrs by Western blot analysis; type: functional, cell-based; method in brief: as §6

Question: Which Activity (U-937 [1]) does the source give for `COc1cc(/C=C/C(=O)N2CCC(C)=CC2=O)cc(OC)c1OCCCCCCC(=O)NO` here?
Answer: The Activity was “inactive”.

Question: And the inhibition (Homo sapiens)?
Answer: Its inhibition is “Active”.

Question: Which results are given for `COC(=O)CCCCCCOc1c(OC)cc(/C=C/C(=O)N2CCC=CC2=O)cc1OC`?
Answer: Activity (U-937 [1]): inactive; inhibition (Homo sapiens): inactive

Question: Which Activity (U-937 [1]) does the source give for `COc1cc(/C=C/C(=O)N2CCCCC2=O)cc(OC)c1OCCCCCCC(=O)NO` here?
Answer: Its Activity is “inactive”.

Question: And the inhibition (Homo sapiens)?
Answer: The inhibition was “Active”.

Question: Which Activity (U-937 [2]) does the source give for `O=C(CCCCCCC(=O)Nc1ccccc1)NO` [VORINOSTAT] here?
Answer: The Activity was “inactive”.

Question: What about the Activity (U-937 [3]) of the same compound?
Answer: The Activity was “inactive”.

Question: And the Activity (U-937 [4])?
Answer: Its Activity is 25%.

Question: What about the Activity (MCF-10A) of the same compound?
Answer: Its Activity is “Non-Toxic”.

Question: And the Activity (U-937 [5])?
Answer: The Activity was “Active”.

Question: What about the IC50 [6] of the same compound?
Answer: Its IC50 is 1020 nM.

Question: Which Activity (U-937 [7]) does the source give for `COc1cc(C(=O)N2CCC=CC2=O)cc(OC)c1OCCCCCCC(=O)NO` here?
Answer: Its Activity is “Active”.

Question: What about the Activity (U-937 [4]) of the same compound?
Answer: Its Activity is 40%.

Question: What about the Activity (MCF-10A) of the same compound?
Answer: The Activity was “Non-Toxic”.

Question: And the inhibition (Homo sapiens)?
Answer: Its inhibition is “Active”.

Question: Which results are given for `COC(=O)CCCCCCOc1c(OC)cc(/C=C/C(=O)N2CCC=C(Cl)C2=O)cc1OC`?
Answer: Activity (U-937 [8]): 29.7%; inhibition (Homo sapiens): inactive

Question: Which results are given for `COc1cc(/C=C/C(=O)N2CCC=C(Cl)C2=O)cc(OC)c1OCCCCCCC(=O)NO`?
Answer: Activity (U-937 [7]): Active; Stability [9]: Unstable; Activity (AML [10]): Active; Activity (U-937 [11]): inactive; Activity (U-937 [12]): 29.9%; Activity (U-937 [8]): 88%; Activity (U-937 [13]): 49.2%; Stability [14]: Stable; Activity (U-937 [15]): Active; Activity (U-937 [4]): 100%; Activity (AML [16]): Dose-dependent effect; Activity (MCF-10A): Toxic; Activity (AML [17]): Active; Activity (AML [18]): Dose-dependent effect; Activity (U-937 [19]): Active; inhibition (Homo sapiens): Active

Question: For `COc1cc(C(=O)N2CCC=C(Cl)C2=O)cc(OC)c1OCCCCCCC(=O)NO`, which Activity (U-937 [7]) is on record?
Answer: Its Activity is “Active”.

Question: And the Stability [9]?
Answer: The Stability was “Unstable”.

Question: And the Activity (U-937 [4])?
Answer: Its Activity is 40%.

Question: And the Activity (MCF-10A)?
Answer: The Activity was “Non-Toxic”.

Question: And the inhibition (Homo sapiens)?
Answer: Its inhibition is “Active”.
